Data on one compound can be found in ChEMBL document CHEMBL5154815, “A Series of Substituted Bis-Aminotriazines Are Activators of the Natriuretic Peptide Receptor C” (J Med Chem, 2022).

The target in one series is Cytochrome P450 3A4 (Homo sapiens, UniProt P08684). Nature of the series: Inhibition of CYP3A4 in human liver microsomes using testosterone as a substrate preincubated for 10 mins followed by NADPH addition and measured after 10 mins by LC/MS/MS analysis.
The target in series [1] is T1, Atrial natriuretic peptide receptor 3 (Rattus norvegicus, UniProt P41740).
T1 sequence (P41740 whole entry): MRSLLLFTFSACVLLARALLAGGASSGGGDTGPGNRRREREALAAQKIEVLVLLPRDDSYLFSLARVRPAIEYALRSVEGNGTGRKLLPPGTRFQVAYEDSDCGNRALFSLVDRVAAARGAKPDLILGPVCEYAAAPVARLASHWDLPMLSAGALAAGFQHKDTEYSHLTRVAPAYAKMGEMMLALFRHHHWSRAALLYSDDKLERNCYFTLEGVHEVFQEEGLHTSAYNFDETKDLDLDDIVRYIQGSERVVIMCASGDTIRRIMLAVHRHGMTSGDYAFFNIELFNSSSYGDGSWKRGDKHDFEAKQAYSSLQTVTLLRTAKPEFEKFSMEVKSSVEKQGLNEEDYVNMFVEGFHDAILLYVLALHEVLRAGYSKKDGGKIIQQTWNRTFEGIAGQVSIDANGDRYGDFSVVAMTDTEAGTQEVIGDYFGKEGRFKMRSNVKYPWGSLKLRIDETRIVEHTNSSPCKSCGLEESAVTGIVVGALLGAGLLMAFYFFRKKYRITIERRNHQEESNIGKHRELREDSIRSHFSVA
Nature of the series: Agonist activity at NPRC in rat small mesenteric arteries assessed as vasorelaxation preincubated with M372049 for 15 mins followed by compound treatment by Organ bath assay. Type of series: tissue-based, Artery.

The target of series [2] is T2, Atrial natriuretic peptide receptor 3 (Rattus norvegicus) (UniProt P41740).
T2 sequence (whole entry): T1 sequence (P41740 whole entry)
Nature of the series: Agonist activity at NPRC in rat small mesenteric arteries assessed as inhibition of cANF4-23 induced vasorelaxation in presence of osteocrin by Organ bath assay. Type of series: tissue-based. Particulars: Artery, filed as agonist. In a few lines: (§1)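 Small mesenteric artery rings from male Wistar rats in classical tissue-bath pharmacology. Vessels were preincubated 15 min with M372049 10 μM or osteocrin 100 nM before the vasorelaxant response to test agents was assessed.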

The next series deals with Cytochrome P450 2C9 (Homo sapiens, UniProt P11712). As to the kind of experiment: Inhibition of CYP2C9 in human liver microsomes using diclofenac as substrate preincubated for 10 mins followed by NADPH addition and measured after 10 mins by LC/MS/MS analysis. (Microsomes from liver hold many membrane-bound enzymes, among them those of drug oxidation.)
Cytochrome P450 2C9, sequence (P11712 whole entry): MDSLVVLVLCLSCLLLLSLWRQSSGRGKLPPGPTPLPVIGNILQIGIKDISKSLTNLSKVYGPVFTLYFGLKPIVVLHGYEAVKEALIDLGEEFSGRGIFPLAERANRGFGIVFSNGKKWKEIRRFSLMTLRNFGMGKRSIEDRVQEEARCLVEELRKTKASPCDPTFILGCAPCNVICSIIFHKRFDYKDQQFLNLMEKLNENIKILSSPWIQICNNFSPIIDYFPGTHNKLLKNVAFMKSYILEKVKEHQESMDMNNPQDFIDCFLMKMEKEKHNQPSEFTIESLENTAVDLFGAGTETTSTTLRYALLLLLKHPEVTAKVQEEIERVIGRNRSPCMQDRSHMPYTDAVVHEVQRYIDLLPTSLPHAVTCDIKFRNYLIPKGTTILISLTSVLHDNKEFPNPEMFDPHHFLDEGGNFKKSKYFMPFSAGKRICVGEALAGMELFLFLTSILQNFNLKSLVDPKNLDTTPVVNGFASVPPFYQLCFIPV
Series [3] deals with T3, Atrial natriuretic peptide receptor 3 (Mus musculus, UniProt P70180).
T3 sequence (P70180 whole entry): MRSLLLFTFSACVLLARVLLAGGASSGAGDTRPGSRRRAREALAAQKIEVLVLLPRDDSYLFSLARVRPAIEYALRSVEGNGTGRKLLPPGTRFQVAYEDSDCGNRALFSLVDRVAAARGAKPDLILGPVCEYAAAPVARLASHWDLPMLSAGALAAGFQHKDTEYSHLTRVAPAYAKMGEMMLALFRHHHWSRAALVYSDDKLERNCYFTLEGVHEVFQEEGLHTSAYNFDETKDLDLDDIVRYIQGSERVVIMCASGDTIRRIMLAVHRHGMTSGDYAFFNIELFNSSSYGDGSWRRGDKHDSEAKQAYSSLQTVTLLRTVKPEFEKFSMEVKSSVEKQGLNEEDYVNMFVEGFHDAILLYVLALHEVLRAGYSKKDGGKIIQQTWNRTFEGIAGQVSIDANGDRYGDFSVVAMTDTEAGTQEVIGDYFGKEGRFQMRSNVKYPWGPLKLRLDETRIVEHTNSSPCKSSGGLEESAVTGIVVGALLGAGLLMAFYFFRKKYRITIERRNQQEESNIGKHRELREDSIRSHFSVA
As to the kind of experiment: Agonist activity at NPRC in knock out mouse mesenteric arteries assessed as vasorelaxation by Organ bath assay. Type of series: tissue-based, Artery.

The nature of series [4]: Mean residence time (0 to infinity) in fasted C57BL/6 mouse at 10 mg/kg, po by LC-MS/MS analysis. Particulars: in vivo.
Series [5] can be described thus: Half life in fasted C57BL/6 mouse at 3 mg/kg, iv by LC-MS/MS analysis. Type of series: ADME, organism-based. The conditions noted are these: in vivo.
For series [6], the target named is T3, Atrial natriuretic peptide receptor 3. As to the kind of experiment: Agonist activity at NPRC in wild type mouse mesenteric arteries assessed as vasorelaxation by Organ bath assay. Type of series: tissue-based, Artery.
The nature of series [7]: Oral bioavailability in fasted C57BL/6 mouse at 10 mg/kg by LC-MS/MS analysis. Type of series: ADME, organism-based. The conditions noted are these: in vivo.
A short description of series [8]: Stability of compound in pooled human plasma assessed as half life measured upto 120 mins by LC/MS/MS analysis. The conditions noted are these: 2 h.
In series [9] the target is T1, Atrial natriuretic peptide receptor 3. As to the kind of experiment: Agonist activity at NPRC in rat aorta assessed as vasorelaxation by Organ bath assay. Type of series: tissue-based.
For series [10] the target is unchanged. As to the kind of experiment: Agonist activity at NPRC in rat small mesenteric arteries assessed as vasorelaxation by Organ bath assay. In kind it is tissue-based, Artery.
The conditions of series [11]: rat, hepatocytes, 20 min, 1 µM.
Series [12] is described as follows: Half life in fasted C57BL/6 mouse at 10 mg/kg, po by LC-MS/MS analysis. Type of series: ADME, organism-based. The conditions noted are these: in vivo.
The nature of series [13]: Cmax in fasted C57BL/6 mouse at 10 mg/kg, po by LC-MS/MS analysis. Type of series: ADME, organism-based. The arrangement: dose 10 mg/kg, route po. Particulars: in vivo. The procedure, abridged:
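EDTA-K2 plasma was protein-precipitated with internal standard and centrifuged 20 min at 4 °C. Analysis by LC-MS/MS against a 1–1000 ng/mL calibration curve.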

Another series has as its target T4, Cytochrome P450 1A2 (Homo sapiens, UniProt P05177).
T4 sequence (P05177 whole entry): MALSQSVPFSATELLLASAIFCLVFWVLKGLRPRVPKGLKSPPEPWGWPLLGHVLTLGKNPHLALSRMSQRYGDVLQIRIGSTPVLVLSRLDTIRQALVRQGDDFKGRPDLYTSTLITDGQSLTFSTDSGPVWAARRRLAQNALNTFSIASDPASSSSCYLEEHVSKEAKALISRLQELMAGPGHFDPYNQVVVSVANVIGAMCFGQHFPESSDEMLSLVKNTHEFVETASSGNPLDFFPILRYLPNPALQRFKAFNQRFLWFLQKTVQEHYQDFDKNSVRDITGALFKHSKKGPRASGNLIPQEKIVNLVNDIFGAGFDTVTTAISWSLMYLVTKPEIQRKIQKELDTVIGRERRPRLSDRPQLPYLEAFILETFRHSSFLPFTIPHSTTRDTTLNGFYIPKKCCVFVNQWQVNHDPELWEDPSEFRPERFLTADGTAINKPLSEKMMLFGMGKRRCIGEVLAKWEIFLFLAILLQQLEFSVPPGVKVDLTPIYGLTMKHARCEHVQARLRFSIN
As to the kind of experiment: Inhibition of CYP1A2 in human liver microsomes using phenacetin as substrate preincubated for 10 mins followed by NADPH addition and measured after 10 mins by LC/MS/MS analysis.

Series [14] can be described thus: Initial plasma concentration in fasted C57BL/6 mouse at 3 mg/kg, iv by LC-MS/MS analysis.
Series [15] has as its target T2, Atrial natriuretic peptide receptor 3 (Rattus norvegicus). As to the kind of experiment: Agonist activity at NPRC in rat small mesenteric arteries assessed as inhibition of cANF4-23 induced vasorelaxation in presence of M372049 by Organ bath assay. Type of series: tissue-based. The conditions noted are these: Artery, filed as agonist. In a few lines: as §1

Calls of active or inactive are those of the source. The calls are words filed in the database; no cut-off is given here.

Cytochrome P450 3A4, sequence (P08684 whole entry): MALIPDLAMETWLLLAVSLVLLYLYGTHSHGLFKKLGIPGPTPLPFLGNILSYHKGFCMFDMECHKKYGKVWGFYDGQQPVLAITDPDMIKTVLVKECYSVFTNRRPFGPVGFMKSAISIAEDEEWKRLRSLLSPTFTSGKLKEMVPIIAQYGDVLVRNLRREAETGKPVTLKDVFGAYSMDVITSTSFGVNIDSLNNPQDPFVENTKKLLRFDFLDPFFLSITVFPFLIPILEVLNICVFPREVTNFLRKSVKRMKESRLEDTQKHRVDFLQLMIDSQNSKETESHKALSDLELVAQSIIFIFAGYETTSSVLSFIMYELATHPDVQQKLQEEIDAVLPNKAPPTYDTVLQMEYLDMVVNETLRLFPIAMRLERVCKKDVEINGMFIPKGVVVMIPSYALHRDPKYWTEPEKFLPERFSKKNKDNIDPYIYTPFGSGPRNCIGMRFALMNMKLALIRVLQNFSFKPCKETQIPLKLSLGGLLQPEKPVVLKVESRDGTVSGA

As for `CC(=O)Nc1ccc(Nc2ncnc(NCCC(=O)OC(C)(C)C)n2)cc1`, the IC50 on Cytochrome P450 3A4, at Cytochrome P450 2C9 and against Cytochrome P450 1A2 was greater than 50 µM throughout. Also, the EC50 in series [1] stood at 8.64 µM; in series [3], 10.1 µM; in [6], 1.58 µM; in series [9], 15.5 µM; in series [10] it was 0.86 µM. Also, the outcome in [2] and in series [15] was Active. Besides, the mean residence time MRT inf in series [4] amounted to 1.33 h. The values for the half-life in [5] and in [12] were 0.566 h and 1.37 h, respectively. In [7], this compound registered an F of 43.8%. Also, the figures for the t1/2 in [8] and in series [11] were greater than 2 h and 1.952 h, respectively. The same compound showed a Cmax in series [13] of 612 ng/mL. In series [14], this compound displayed a C0 of 2330 ng/mL.

As usually defined, the IC50 is the concentration needed to halve the response being measured. Read a high IC50 as a need for much substance. By EC50 is commonly meant the concentration needed to bring the measured effect to its halfway point. A word on the MRT inf: it is a mean duration of stay, worked out from the concentration-time curve. By half-life is commonly meant how long it takes for the measured level to halve. Higher therefore signals slow decline. As a reminder, the Cmax is the peak of the concentration-time curve.
